Values joined by “and” are separate entries in the source; they are usually repeats but may differ in a detail not shown here. Equal values may be shown once.
Tested on: HEK-293T
Assay: Multiplex assay against HEK293T
Assay type: toxicity, cell-based
Conditions: human
Outline: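 Cells stained live at seeding with Hoechst33342, BioTracker Green Microtubule Cytoskeleton Dye, MitoTracker Red and Annexin V Alexa Fluor 680 were imaged on a CQ1 microscope at 37°C and 5% CO2 after compound addition. Their classification by CellPathfinder machine-learning gating ran from Hoechst high-intensity objects versus normal cells, to healthy, pyknosed or fragmented nuclei among normal cells, to mitotic or apoptotic among pyknosed cells. Tubulin, mitochondrial-mass and membrane-permeability phenotypes are per cents of healthy-nucleus cells.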

[1] = 12 h, 1 µM, compound concentration 1 uM
[2] = 12 h, 10 µM, compound concentration 10 uM
[3] = 24 h, 1 µM, compound concentration 1 uM
[4] = 24 h, 10 µM, compound concentration 10 uM
[5] = 48 h, 1 µM, compound concentration 1 uM
[6] = 48 h, 10 µM, compound concentration 10 uM

CC(C)c1ccc(/C=N/NC(=O)c2ccc(O)cc2)cc1
Population Apoptotic (%) [1]: 6.34% and 9.68% | Population Fragmented Nuclei (%) [1]: 1.61% and 0.64% | Population Healthy Nuclei (%) [1]: 60.22% and 20.38% | Population Hoechst High Intensity Objects (%) [1]: 0.53% and 0% | Population Membrane Permeable-Phenotype (%) [1]: 0.45% and 0% | Population Mitochondria Different-Phenotype (%) [1]: 40.62% and 43.75% | Population Mitotic Cells (%) [1]: 93.66% and 90.32% | Population Normal (%) [1]: 99.47% and 100% | Population Pyknosed Nuclei (%) [1]: 38.17% and 78.98% | Total Cell Count [1]: 374 and 157 | Population Apoptotic (%) [2]: 12.69% and 7.75% | Population Fragmented Nuclei (%) [2]: 8.73% and 1.3% | Population Hoechst High Intensity Objects (%) [2]: 0.28% and 0% | Population Membrane Permeable-Phenotype (%) [2]: 0% | Population Mitochondria Different-Phenotype (%) [2]: 41.58% and 26.09% | Population Mitotic Cells (%) [2]: 87.31% and 92.25% | Population Normal (%) [2]: 99.72% and 100% | Population Pyknosed Nuclei (%) [2]: 37.75% and 83.77% | Total Cell Count [2]: 356 and 154 | Population Apoptotic (%) [3]: 16.67% and 14.29% | Population Fragmented Nuclei (%) [3]: 1.59% and 2.38% | Population Healthy Nuclei (%) [3]: 75.09% and 35.12% | Population Hoechst High Intensity Objects (%) [3]: 0% | Population Membrane Permeable-Phenotype (%) [3]: 0.71% and 3.39% | Population Mitochondria Different-Phenotype (%) [3]: 15.53% and 13.56% | Population Mitotic Cells (%) [3]: 83.33% and 85.71% | Population Normal (%) [3]: 100% | Population Pyknosed Nuclei (%) [3]: 23.32% and 62.5% | Population Tubulin-Different-Phenotype (%) [3]: 14.59% and 5.08% | Population Apoptotic (%) [4]: 14.4% and 12.98% | Population Fragmented Nuclei (%) [4]: 6.23% and 2.06% | Population Healthy Nuclei (%) [4]: 70.88% and 30.41% | Population Hoechst High Intensity Objects (%) [4]: 0% | Population Membrane Permeable-Phenotype (%) [4]: 0.78% and 0% | Population Mitochondria Different-Phenotype (%) [4]: 15.5% and 15.25% | Population Mitotic Cells (%) [4]: 85.6% and 87.02% | Population Normal (%) [4]: 100% | Population Pyknosed Nuclei (%) [4]: 22.89% and 67.53% | Population Tubulin-Different-Phenotype (%) [4]: 5.43% and 1.69% | Total Cell Count [4]: 546 and 194 | Population Apoptotic (%) [5]: 8.44% and 19.78% | Population Fragmented Nuclei (%) [5]: 2.76% and 1.47% | Population Healthy Nuclei (%) [5]: 85.78% and 53.92% | Population Hoechst High Intensity Objects (%) [5]: 0.15% and 0% | Population Membrane Permeable-Phenotype (%) [5]: 4.34% and 1.82% | Population Mitochondria Different-Phenotype (%) [5]: 13.72% and 24.55% | Population Mitotic Cells (%) [5]: 91.56% and 80.22% | Population Normal (%) [5]: 99.85% and 100% | Population Apoptotic (%) [6]: 10.39% and 16.36% | Population Fragmented Nuclei (%) [6]: 4.43% and 3.38% | Population Healthy Nuclei (%) [6]: 84.38% and 70.05% | Population Hoechst High Intensity Objects (%) [6]: 0.22% and 0% | Population Membrane Permeable-Phenotype (%) [6]: 1.81% and 0.69% | Population Mitochondria Different-Phenotype (%) [6]: 7.58% and 15.17% | Population Mitotic Cells (%) [6]: 89.61% and 83.64% | Population Normal (%) [6]: 99.78% and 100% | Population Pyknosed Nuclei (%) [6]: 11.19% and 26.57% | Population Tubulin-Different-Phenotype (%) [6]: 1.03% and 9.66%

O=C1NCc2ccc3c(-c4cccc(Cl)c4)c[nH]c3c21
Population Apoptotic (%) [1]: 9.74% and 10.57% | Population Fragmented Nuclei (%) [1]: 0.72% and 0.69% | Population Hoechst High Intensity Objects (%) [1]: 0.36% and 0% | Population Membrane Permeable-Phenotype (%) [1]: 0% | Population Mitochondria Different-Phenotype (%) [1]: 41.8% and 23.81% | Population Mitotic Cells (%) [1]: 90.26% and 89.43% | Population Normal (%) [1]: 99.64% and 100% | Population Pyknosed Nuclei (%) [1]: 55.4% and 84.83% | Total Cell Count [1]: 279 and 145 | Population Apoptotic (%) [2]: 21.19% and 16.81% | Population Fragmented Nuclei (%) [2]: 1.88% and 2.24% | Population Healthy Nuclei (%) [2]: 27.23% and 13.43% | Population Hoechst High Intensity Objects (%) [2]: 0.47% and 4.29% | Population Membrane Permeable-Phenotype (%) [2]: 0% | Population Mitotic Cells (%) [2]: 78.81% and 83.19% | Population Normal (%) [2]: 99.53% and 95.71% | Population Pyknosed Nuclei (%) [2]: 70.89% and 84.33% | Population Tubulin-Different-Phenotype (%) [2]: 5.17% and 11.11% | Total Cell Count [2]: 214 and 140 | Population Apoptotic (%) [3]: 26.79% and 11.65% | Population Fragmented Nuclei (%) [3]: 3.63% and 0.67% | Population Healthy Nuclei (%) [3]: 59.41% and 30.2% | Population Hoechst High Intensity Objects (%) [3]: 0% | Population Membrane Permeable-Phenotype (%) [3]: 0% | Population Mitotic Cells (%) [3]: 73.21% and 88.35% | Population Normal (%) [3]: 100% | Population Pyknosed Nuclei (%) [3]: 36.96% and 69.13% | Population Tubulin-Different-Phenotype (%) [3]: 7.78% and 8.89% | Total Cell Count [3]: 303 and 149 | Population Apoptotic (%) [4]: 31.52% and 52.43% | Population Fragmented Nuclei (%) [4]: 1.99% and 3.12% | Population Healthy Nuclei (%) [4]: 24.7% and 16.41% | Population Hoechst High Intensity Objects (%) [4]: 0% and 3.76% | Population Membrane Permeable-Phenotype (%) [4]: 0% and 4.76% | Population Mitochondria Different-Phenotype (%) [4]: 56.45% and 23.81% | Population Mitotic Cells (%) [4]: 68.48% and 47.57% | Population Normal (%) [4]: 100% and 96.24% | Population Pyknosed Nuclei (%) [4]: 73.31% and 80.47% | Population Tubulin-Different-Phenotype (%) [4]: 1.61% and 0% | Total Cell Count [4]: 251 and 133 | Population Apoptotic (%) [5]: 20.62% and 21.52% | Population Fragmented Nuclei (%) [5]: 3.28% and 0.63% | Population Healthy Nuclei (%) [5]: 72.22% and 49.69% | Population Hoechst High Intensity Objects (%) [5]: 0.5% and 0% | Population Membrane Permeable-Phenotype (%) [5]: 0.35% and 0% | Population Mitotic Cells (%) [5]: 79.38% and 78.48% | Population Normal (%) [5]: 99.5% and 100% | Population Pyknosed Nuclei (%) [5]: 24.49% and 49.69% | Total Cell Count [5]: 398 and 159 | Population Apoptotic (%) [6]: 54.1% and 46.85% | Population Fragmented Nuclei (%) [6]: 4.95% and 2.36% | Population Hoechst High Intensity Objects (%) [6]: 0.45% and 0.78% | Population Membrane Permeable-Phenotype (%) [6]: 0% | Population Mitochondria Different-Phenotype (%) [6]: 83.15% and 38.46% | Population Mitotic Cells (%) [6]: 45.9% and 53.15% | Population Normal (%) [6]: 99.55% and 99.22% | Population Pyknosed Nuclei (%) [6]: 54.95% and 87.4% | Total Cell Count [6]: 223 and 128

Source: ChEMBL document CHEMBL5724801, “EUbOPEN Chemogenomics Library - Multiplex” (2024)
